The list is not random: actives were taken first. Their share in the collection is about 1.1%.
FXIIa inh 1536: human FXIIa protease inhibitors, primary screen, biochemical, 1536-well. Coagulation factor XII (Homo sapiens), P00748. purified FXIIa, Boc-QGR-AMC fluorogenic substrate, 2 h. inhibition, % at 5 µM. 0.3% of 220,000 active. AID 800, 2007; in the data active = inhibition above about 40%
Target sequence (P00748 20-372 limits assumed): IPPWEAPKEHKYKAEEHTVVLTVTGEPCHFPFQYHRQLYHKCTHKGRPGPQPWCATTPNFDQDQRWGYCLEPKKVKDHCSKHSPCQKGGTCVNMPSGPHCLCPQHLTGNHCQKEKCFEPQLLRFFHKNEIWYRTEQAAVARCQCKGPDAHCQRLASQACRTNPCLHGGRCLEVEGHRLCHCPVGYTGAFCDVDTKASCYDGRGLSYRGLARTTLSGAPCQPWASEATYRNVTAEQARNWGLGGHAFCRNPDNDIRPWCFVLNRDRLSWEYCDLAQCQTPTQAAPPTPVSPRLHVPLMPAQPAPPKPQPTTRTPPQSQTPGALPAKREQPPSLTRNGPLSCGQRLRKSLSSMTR
Target sequence (P00748 373-615 limits assumed): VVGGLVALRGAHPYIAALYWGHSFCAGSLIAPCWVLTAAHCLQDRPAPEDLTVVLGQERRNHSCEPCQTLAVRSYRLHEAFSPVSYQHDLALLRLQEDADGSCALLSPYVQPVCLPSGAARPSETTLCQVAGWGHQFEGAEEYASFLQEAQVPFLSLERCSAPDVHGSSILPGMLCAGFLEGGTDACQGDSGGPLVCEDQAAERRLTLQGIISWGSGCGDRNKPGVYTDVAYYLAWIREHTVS
KLK5 inh: human KLK5 protease inhibitors, primary screen, biochemical, 1536-well; 0.59% of 210,000 active; AID 873, 2007; inhibition, % at 5 µM; recombinant hK5, fluorogenic AMC substrate cleavage; Kallikrein-5 (Homo sapiens), Q9Y337;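 active = inhibition of 40% or more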
FXIa inh 1536: human FXIa protease inhibitors, primary screen, biochemical, 1536-well; Coagulation factor XI (Homo sapiens), P03951; purified FXIa, Boc-Glu-Ala-Arg-AMC fluorogenic substrate; inhibition, % at 5 µM; 0.14% of 220,000 active; AID 798, 2007;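 active = inhibition of at least 40%; inactive = inhibition below 40%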;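 also: fluorescence of freed AMC excited at 355 nm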
thrombin 1536: human alpha-thrombin inhibitors, primary screen, counter-screen for coagulation protease inhibitor project, biochemical, 1536-well, fluorogenic AMC substrate; Prothrombin (Homo sapiens), P00734; Boc-VPR-AMC fluorogenic substrate cleavage; inhibition, % at 5 µM; 0.26% of 220,000 active; AID 1046, 2008;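 active = inhibition at or above 40%; inactive = inhibition below 40%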
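System: Human alpha-thrombin protein | Medium: pH 7.5 Tris (50 mM) with NaCl 150 mM, Tween 20 0.05% | Times: Enzyme reaction carried out at room temperature | Detection: AMC fluorescence, 355/460 nm | Evaluation: Percent inhibition scaled between no-compound controls and no-enzyme blanks | Benchmarks: Enzyme without compound as high, wells lacking enzyme as low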
Furin inhibitor: human furin inhibitors, primary screen, biochemical, fluorescence intensity; P09958; purified furin, fluorogenic substrate cleavage; inhibition, % at 20 µM or 30 µM; 0.061% of 220,000 active; in the data active = inhibition above about 25%
Calb biofilm kill: clotrimazole potentiators killing C. albicans biofilm, primary screen, 4-compound mixtures | C. albicans biofilm persisters + clotrimazole, fluorescence viability; primary screen in compound mixtures of four per well | inhibition, % at 7.6 µM | 0.02% of 120,000 active | AID 1242, 2008;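 active = inhibition above 30.3% in the primary screen of four-compound pools, then above 30% when the compound was retested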;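 also: compounds exposed to preformed 24 h biofilms for 48 h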
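System: C. albicans CAF4-2 wild-type biofilms; Medium: RPMI/MOPS medium, pH 7.0; Reagent: Clotrimazole, 50 µg/mL; Times: biofilm formation 24 h, compound exposure 48 h, 37 °C; Detection: 2-h Alamar Blue fluorescence, 535/590 nm excitation/emission; Evaluation: percent inhibition of biofilm viability.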
Each line names hits and unclear results; the compound was inactive in the other large screens.

Cc1ccc(OC(C)C(=O)N(Cc2cccs2)C2CCS(=O)(=O)C2)cc1C (centres undefined)	none
COC(=O)c1cccc(NC(=O)CSc2ncn[nH]2)c1	FXIIa inh 1536 54, FXIa inh 1536 44 (no result: Calb biofilm kill)
N/C(=N\c1nc2ccccc2o1)NC(=O)c1ccccc1F	none (no result: Calb biofilm kill)
C/C(=N\Nc1ccc([N+](=O)[O-])cc1[N+](=O)[O-])C(C)C(C)C (centres undefined)	none
COc1cc(C(=O)NC(=S)Nc2nccs2)cc(OC)c1OC	none
CCSc1nnc(NC(=O)[C@H](C)N2C(=O)C3CC=CCC3C2=O)s1 (some centres undefined)	KLK5 inh 45.9, FXIa inh 1536 56.4
O=C(N/N=C/c1ccccc1C(=O)O)c1ccccc1Br	KLK5 inh 60, FXIa inh 1536 62
O=C(CN(C(=O)CCC(=O)Nc1nccs1)C1CCCC1)NCc1ccc2c(c1)OCO2	none
c1ccc(CCNc2nc(-c3ccncc3)nc3ccccc23)cc1	none
O=[N+]([O-])c1nn(-c2ccc(Cl)cc2)n(O)c1=NCc1cccnc1	none
CCN(CC)S(=O)(=O)c1cccc(NC(=O)/C=C/c2ccc([N+](=O)[O-])cc2)c1	none
Cc1ccc(/C=N/NC(=O)Cn2nnc(N)n2)o1	none
COc1ccc(-c2csc(N3C(=O)C4C5c6ccccc6C(c6ccccc65)C4C3=O)n2)cc1 (centres undefined)	KLK5 inh 62
Cc1ccccc1OCCN(C#N)c1nc(N(C)C)nc(N(C)C)n1	none
CCN(CC)Cc1ccccc1Sc1ccccc1	KLK5 inh 43.7, thrombin 1536 44.3
CCN1C(=O)C(=O)N(CC(=O)Nc2ccccc2Oc2ccccc2)C1=O	none
Nc1nc(-c2ccccc2)nc2sc3c(c12)CCCC3	none
O=c1[nH]c(-[n+]2ccccc2)c(/C=N/NC([S-])=Nc2ccccc2)s1	KLK5 inh 44.0
O=C(Cn1nc(C(F)F)cc1C(F)F)NNC(=S)Nc1ccc([N+](=O)[O-])cc1	none
O=C(NCC(=O)N1CCN(S(=O)(=O)/C=C/c2ccccc2)CC1)c1ccccc1F	FXIIa inh 1536 57 (no result: thrombin 1536)
CCOC(=O)c1c(NC(=O)CSc2nnc(-c3cccnc3)o2)sc(C(C)=O)c1C	KLK5 inh 48 (no result: Calb biofilm kill)
Cc1cc(SCC(=O)OCC(=O)NCC2CCCO2)c(C)cc1Br (centres undefined)	none
Cc1[nH]c(=O)[nH]c(=O)c1/C=N/NC(=O)[C@H](CC(C)C)NC(=O)OC(C)(C)C	none (no result: Calb biofilm kill)
CCOc1ccc(-n2c(COc3ccc(C)cc3)nnc2SCC(N)=O)cc1	none (no result: Calb biofilm kill)
COc1ccc(-c2[nH]ncc2C2N=C(N)Nc3nc4ccccc4n32)cc1 (centres undefined)	FXIa inh 1536 47
Cc1ccc(/C=N\Nc2nc3ccc(Cl)cc3[nH]2)o1	FXIIa inh 1536 52 (no result: Calb biofilm kill)
Cc1ccccc1NC(=O)Cn1c(O)c(N=NC(=O)c2ccccc2O)c2ccccc21	KLK5 inh 66
CCNCCNc1ccc(Cl)cc1[N+](=O)[O-]	none (no result: FXIIa inh 1536, KLK5 inh, FXIa inh 1536, thrombin 1536, Calb biofilm kill)
CC1(C)CC(N=Cc2c(O)n(Cc3ccc4c(c3)OCO4)c(=O)c3ccccc23)CC(C)(C)N1	none
COc1cccc(-c2n[nH]c3c2CCC3)c1	none
COc1cccc(-c2cc(C(=O)Nc3c(C)nn(Cc4ccccc4)c3C)no2)c1	KLK5 inh 55, thrombin 1536 41 (no result: Calb biofilm kill)
N/C(=N\OC(=O)c1cccc(Cn2cc(C(F)(F)F)ccc2=O)c1)c1ccc(Cl)cc1	KLK5 inh 51.8
Cc1ccc(NC(=O)CSCC(N)=O)cc1C	FXIIa inh 1536 41.9, KLK5 inh 41.9 (no result: Calb biofilm kill)
CCn1c(C)c(CCC(=O)O)c(=O)n2nc(-c3ccccc3OC)cc12	Furin inhibitor 27 (no result: Calb biofilm kill)
Cc1ccc(N=Cc2c(O)[nH]c3ccccc23)c([N+](=O)[O-])c1	none
COc1ccc(N(C(C)C(=O)N2CCC(Cc3ccccc3)CC2)S(C)(=O)=O)cc1 (centres undefined)	none
COc1cc(C(O)P(=O)(OCCC(C)C)c2ccc(N(C)C)cc2)cc(OC)c1OC (centres undefined)	none
O=C(Nc1nnc(-c2ccccc2)s1)c1ccc(Cl)c(S(=O)(=O)N2CCOCC2)c1	none (no result: Calb biofilm kill)
COc1cc(S(=O)(=O)N2CCOCC2)ccc1NC(=O)COC(=O)COc1ccccc1	thrombin 1536 50
CCOc1ccccc1NC(=O)c1cc(SC)ccc1Cl	none
CCOC(=O)c1c(NC(=S)NCC2CCCO2)sc(C)c1C (centres undefined)	none
CCCN(CCC)S(=O)(=O)c1ccc(C(=O)NNc2nc(-c3ccccc3)c3cc(Br)ccc3n2)cc1	FXIa inh 1536 66
CC(C)Cc1nc2c(nnn2Cc2ccccc2F)c(=O)[nH]1	none
Cc1ccc(C(=O)NCCNc2ccc(Cl)cc2[N+](=O)[O-])o1	FXIIa inh 1536 59.9 (no result: Calb biofilm kill)
COC(=O)c1c(NC(=O)c2ccc(Br)s2)sc2c1CCC2	FXIIa inh 1536 55.2 (no result: Calb biofilm kill)
CCOC(=O)Nc1c(O)ccc2oc(C)c(-c3ccccc3)c12	KLK5 inh 84 (no result: Calb biofilm kill)
COc1ccc(N(CC(=O)NCc2ccc(Cl)cc2)S(=O)(=O)c2ccccc2[N+](=O)[O-])c(OC)c1	FXIa inh 1536 102.2
COC(=O)C(C)NC(=O)C1CCCN1S(=O)(=O)c1cc(C)c(Cl)cc1C (centres undefined)	FXIIa inh 1536 48, KLK5 inh 49 (no result: Calb biofilm kill)
COc1ccc(OC)c(S(=O)(=O)N2CCCCCC2)c1	none (no result: Calb biofilm kill)
CCc1nc2ccccc2c(C(=O)O)c1C	none (no result: Calb biofilm kill)
CCC(C)NC(=O)CSc1ncnc2sccc12 (centres undefined)	FXIIa inh 1536 40
Cc1cc(N=CC2=C(O)CC(C)(C)CC2=O)no1	Furin inhibitor 46 (no result: Calb biofilm kill)
CCn1c(NCc2ccc3c(c2)OCO3)nc2ccccc21	KLK5 inh 53 (no result: Calb biofilm kill)
Cc1ccsc1C(=O)NNC(=O)C1CC=CCC1C(=O)O (centres undefined)	KLK5 inh 55
Cc1ccc(NC(=O)CCSCCC(=O)Nc2ccc(C)c(C)c2)cc1C	none (no result: Calb biofilm kill)
Nc1nc(SCC(=O)NCCc2ccccc2)[nH]c(=O)c1-c1ccccc1	none
Cc1ccc(C(=O)C(NC(=O)c2ccco2)N2CCOCC2)cc1 (centres undefined)	KLK5 inh 44 (no result: Calb biofilm kill)
O=C(Cn1nc(C(F)F)cc1C(F)F)NNC(=S)Nc1ccc(F)cc1	thrombin 1536 50 (no result: Calb biofilm kill)
NC(=O)c1nn(-c2ccc(Cl)cc2Cl)c(=O)cc1O	none
Clc1ccccc1CN1CCN(CCCc2ccccc2)CC1	FXIIa inh 1536 98
COc1cccc(NC(C)(C)c2nnnn2-c2c(C)cccc2C)c1	FXIIa inh 1536 66, FXIa inh 1536 44

Source: PubChem
